# This is a sample that favours compounds with a hit; in the whole collection about 2.3% have one here.
# PPC-1+TRAIL kill – compounds killing PPC-1 cancer cells with TRAIL present, primary screen, TRAIL potentiator project, ATPLite luminescence, uHTS; cell killing (% activity), % at 4 µM or 5 µM; AID 1443, 2008; PPC-1 cells + TRAIL, ATPLite viability luminescence; 220,000 tested, 0.41% active;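 active = cell killing above 50% in the first pass at 4 µM, then a duplicate retest at 5 µM averaging 50% or more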;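 also: plate controls were cells with TRAIL plus DMSO for no effect and medium-only wells lacking cells for full effect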
# TRAIL sens C8 – viability loss with TRAIL in NB7+C8 cells, primary screen, TRAIL sensitizer project, cell-based, ATPlite luminescence. inhibition (viability loss, TRAIL sensitization), % at 10 µM. 360,000 tested, 1% active. AID 624354, 2012;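 active = compounds causing at least 50% loss of cell viability in the single-dose screen, relative to plate controls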
# STAT1 blocker – STAT1 signaling inhibitors, primary screen, cell-based, HTS, luciferase reporter; NIH 3T3 STAT1-luciferase reporter, IFN-gamma, luminescence; inhibition, % at 5.5 µM; 200,000 tested, 0.35% active;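 active = inhibition above a set limit, the mean inhibition across all tested compounds plus 3 SD, cut at about 34% in these data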;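 also: 0% = IFN-gamma with DMSO and 100% = IFN-gamma with 300 µM nifuroxazide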
# HSP90 inh – HSP90 inhibitors, primary screen, cell lysate, luminescence. inhibition, % at 5.6 µM. Heat shock protein HSP 90 (rabbit reticulocyte lysate; luciferase refolding). 290,000 tested, 0.91% active. Rabbit reticulocyte lysate, luciferase refolding luminescence, 3 h;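 active = inhibition above the screen-wide mean plus 3 SD, computed separately per campaign, cut at about 16% in these data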;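 also: 0% = DMSO wells and 100% = 60 µM geldanamycin wells; inhibitors lower the luminescence because luciferase stays unfolded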
# STAT3 inh – IL-6 driven STAT3 reporter inhibitors, primary screen, U3A cells, luciferase, luminescence, MLSCN library; IL-6 STAT3-luciferase reporter; host cell line lacks STAT1; inhibition, % at 5.5 µM; 190,000 tested, 0.89% active; AID 862, 2007;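 active = inhibition above the mean inhibition across all screened compounds plus 3 SD, cut at about 44% in these data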;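 also: 0% = DMSO only wells and 100% = 100 µM nifuroxazide control wells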
# STAT3 activator – IL-6 driven STAT3 reporter potentiators, primary screen, U3A cells, luciferase, luminescence, MLSCN library | AID 871, 2007 | IL-6 STAT3-luciferase reporter; 100% = signal with IL-6 EC80 alone | 190,000 tested, 0.91% active | activation (% of control), % at 5.6 µM;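 active = activation above the screen-wide mean of compound activation plus 3 SD, cut at about 130% in these data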;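 also: 0% = background luminescence of wells with medium and substrate only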
#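 Material: STAT1-lacking human U3A cells, STAT3 luciferase reporter | Benchmarks: IL-6-only wells as 100% reference | Probe or stimulus: IL-6 (33 ng/mL) | Timing: Compound 1 h, then IL-6 6 h at 37 °C | Detection: Luminescence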
# Numbers without * were called inactive; · = no result shown.
SMILES,PPC-1+TRAIL kill,TRAIL sens C8,STAT1 blocker,HSP90 inh,STAT3 inh,STAT3 activator
c1ccc(CNC2=NCCS2)cc1,28,-5,4,1,10,96
COc1ccc(-n2c(/C=C/c3ccc(O)cc3)nc3ccccc3c2=O)cc1,·,-6,·,4,·,·
CC(C(=O)c1c[nH]c2ccccc12)N1CCc2ccccc2C1 (stereo not given),-12,-8,-14,-1,-37,134*
COC(=O)C1=C(c2ccc(OC(F)(F)F)cc2)C[C@@H]2CC[C@H]1N2C(=O)NCCc1ccccc1,·,5,·,·,·,·
CC(=O)OC1(C)CC(C)C(=O)C(C(O)CC2CC(=O)NC(=O)C2)C1 (stereo not given),·,74*,·,·,·,·
CC1=C(N2CC2)C(=O)C(CO)=C(N2CC2)C1=O,·,77*,·,·,·,·
Oc1ccc(-[n+]2c(-c3ccccc3)cc(-c3ccccc3)cc2-c2ccccc2)cc1,·,65*,·,·,·,·
CC12CCC3C(CCC4C/C(=N/O)CCC43C)C1CCC2O (stereo not given),12,-17,-4,-1,-1,97
C[C@@H]1O[C@@H](O[C@@H]2C=C3CC[C@@H]4C(CC[C@]5(C)[C@@H](c6ccc(=O)oc6)CC[C@]45O)[C@@]3(C)CC2)[C@H](O)[C@H](O)[C@H]1O (stereo not given in full),·,76*,·,·,·,·
C[CH2][Hg][S]c1ccccc1C(=O)O,·,62*,·,·,·,·
CC1=CC2OC3CC4OC(=O)C=CC=CC(C(C)O)OCC(O)C(C)CC(=O)OCC2(CC1O)C4(C)C31CO1 (stereo not given),·,69*,·,·,·,·
COc1cccc(N2CCN(Cc3cccc(Cl)c3)CC2)c1,3,0,-3,-3,8,97
Cn1cc(C(=O)NC2CC2)c2ccccc21,·,-21,·,-5,·,·
c1ccc(C(c2ccccc2)c2cccnc2)cc1,·,-13,·,·,·,·
COc1ccc(OC)c(C2=NOC(C(=O)N3CCC4(CC3)OCCO4)C2)c1 (stereo not given),0,7,0,-1,-4,106
CC(=O)OC(C)(C)/C=C/C(=O)C(C)(O)C1[C@H](O)C[C@@]2(C)C3CC=C4C(CC[C@@H](O)C4(C)C)[C@]3(CO)C(=O)C[C@]12C (stereo not given in full),·,53*,·,0,·,·
Cc1cc(-c2ccccc2)cc(-c2ccccc2)[n+]1CCc1ccccc1,·,47,·,·,·,·
CC1=CC2/C=C(\C)CCC(O)C(O)/C=C/C(=O)C23C(=O)NC(CC(C)C)C3C1C (stereo not given),4,91*,-12,3,·,·
COC(COC(N)=O)C1=C(N2CC2)C(=O)C(C)=C(N2CC2)C1=O (stereo not given),·,74*,·,·,·,·
C#CCCC[C@@H]1OC(=O)CNC(=O)C([C@@H](C)CC)NC(=O)[C@@H]2CCCN2C(=O)C([C@@H](C)CC)OC(=O)[C@H](Cc2ccccc2)N(C)C(=O)[C@H](C(C)C)NC(=O)C1(C)C (stereo not given in full),·,-2,·,·,·,·
COc1ccc2nc(-c3ccc(CN4CCC(n5c(=O)[nH]c6ccccc65)CC4)cc3)c(-c3ccccc3)nc2c1,·,51*,·,·,·,·
Cc1ccc(NC(=O)CN2C(=O)CN=C(c3ccccc3)c3cc(Cl)ccc32)cc1,10,57*,-5,-2,3,105
O=C1C=Cc2ccccc2C1=O,4,·,9,0,-44,141*
O=c1[nH]c(=O)n(C2CCCCC2)c(O)c1/C=C/C=Nc1ccccc1,4,0,·,0,·,·
Cc1cccnc1-n1c(CN2C(=O)c3ccccc3C2=O)nc2ccccc2c1=O,18,4,2,0,7,97
SMILES,PPC-1+TRAIL kill,TRAIL sens C8,STAT1 blocker,HSP90 inh,STAT3 inh,STAT3 activator
Cc1ccccc1CN1Cc2cnnn2-c2ccccc2C1C#N (stereo not given),·,49*,·,·,·,·
O=C(c1ccc(CS(=O)(=O)c2ccc(Br)cc2)o1)N1CCC2(CC1)OCCO2,-1,19,-3,1,10,96
Cc1nn(Cc2ccc(Cl)cc2Cl)c(Cl)c1C(=O)O,23,-2,-8,1,0,101
CC[n+]1c(/C=C/C=C/c2ccc(N(C)C)cc2)sc2ccccc21,48,63*,·,2,·,·
CN(C)C(=O)Oc1cccc(-c2cn3cc(Cl)ccc3n2)c1,40,43,-25,6,4,97
COC(=O)C12OCC34C(CC5C(C)=C(O)C(=O)CC5(C)C3C(O)C1O)OC(=O)C(OC(=O)/C=C(\C)C(C)C)C24 (stereo not given),·,58*,·,·,·,·
CC1(C)CN=C(NCc2ccccc2)S1,·,2,·,23*,·,·
Cc1cccn2c(=O)c3cc(C(=O)N4CCC5(CC4)OCCO5)n(C)c3nc12,14,15,-8,6,-3,106
COc1ccc(-c2cc(C(=O)N3CCC4(CC3)OCCO4)c3ccccc3n2)cc1,·,42,·,5,·,·
CCCC1(CCC)C(=O)NC(=NCc2ccccc2)NC1=O,2,77*,10,3,-2,104
CCOC(=O)[C@]12Cc3cc(C)ccc3[C@H]1N(C1CCCCC1)C(=O)c1cc(OC)ccc12,·,96*,·,·,·,·
O=C1NC(=S)N(c2ccccc2)C(=O)/C1=C/c1ccco1,·,-5,·,7,·,·
CCC(C)C1NC(=O)C(NC(=O)C(CC(C)C)N(C)C(=O)C2CCCN2C(=O)C(C)O)C(C)OC(=O)C(Cc2ccc(OC)cc2)N(C)C(=O)C2CCCN2C(=O)C(CC(C)C)NC(=O)[C@H](C)C(=O)[C@H](C(C)C)OC(=O)CC1O (stereo not given in full),·,82*,·,·,·,·
CCN(CC)c1ccc(/C=C/[N+](=O)[O-])cc1,4,10,-15,7,-2,106
COc1cccc(C2CCN(CC(=O)Nc3cc(Cl)ccc3OC)CC2O)c1 (stereo not given),·,-13,·,3,·,·
Cc1ccc(S(=O)(=O)NCC2CCC(C(=O)N3CCC4(CC3)OCCO4)CC2)cc1 (stereo not given),-5,4,-10,2,8,95
COc1ccc(-n2nnnc2C(CCc2ccccc2)N2CCC(n3c(=O)[nH]c4ccccc43)CC2)cc1 (stereo not given),·,90*,·,·,·,·
CC(=O)OC(C)(C)/C=C/C(=O)[C@](C)(O)[C@H]1[C@H](O)C[C@@]2(C)[C@@H]3CC=C4[C@H](C[C@H](O)C(=O)C4(C)C)[C@]3(C)C(=O)C[C@]12C,50*,32,-15,0,20,81
CC(C)CCOC(=O)c1c(N)n(CC2CCCO2)c2nc3ccccc3nc12 (stereo not given),8,-19,0,2,7,95
CC(C)OC(=O)c1c(N)n(CC2CCCO2)c2nc3ccccc3nc12 (stereo not given),10,3,4,16*,20,87

# High-throughput results as filed in PubChem.
